Screens from PubChem BioAssay.
Compounds with a hit are over-represented: about 5.8% of the library has one in this group of screens.
PLK1 PBD inh: inhibitors of human Plk1 polo box domain binding; AID 693; P53350; inhibition, %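 (tested at about 20 µM)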; 97,000 compounds, 0.13% hits; Plk1 PBD phosphopeptide binding, fluorescence polarization; in the data active = inhibition above about 34%, passing the limit was not always enough
Target sequence (P53350 whole entry, looked up, the tested form may be a part): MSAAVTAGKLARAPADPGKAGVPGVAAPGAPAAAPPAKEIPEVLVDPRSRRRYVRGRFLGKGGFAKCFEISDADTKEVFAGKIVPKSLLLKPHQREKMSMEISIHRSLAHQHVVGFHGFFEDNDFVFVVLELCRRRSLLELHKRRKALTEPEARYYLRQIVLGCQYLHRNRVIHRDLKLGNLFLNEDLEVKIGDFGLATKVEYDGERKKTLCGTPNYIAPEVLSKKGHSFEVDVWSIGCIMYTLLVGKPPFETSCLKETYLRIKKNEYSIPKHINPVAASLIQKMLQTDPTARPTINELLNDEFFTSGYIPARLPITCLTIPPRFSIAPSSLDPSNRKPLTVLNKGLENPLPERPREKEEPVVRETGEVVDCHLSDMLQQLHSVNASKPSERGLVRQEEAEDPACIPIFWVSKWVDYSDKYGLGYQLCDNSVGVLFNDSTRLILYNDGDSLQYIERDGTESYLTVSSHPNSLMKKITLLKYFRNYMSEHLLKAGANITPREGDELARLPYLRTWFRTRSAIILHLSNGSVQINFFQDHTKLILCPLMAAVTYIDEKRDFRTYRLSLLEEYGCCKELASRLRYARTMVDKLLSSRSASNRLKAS
PLK1 inh: PLK1 (human) kinase inhibition; P53350; inhibition, % at 10 µM; 97,000 compounds, 0.53% hits; AID 619; recombinant PLK1 kinase, TR-FRET peptide phosphorylation;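 active = inhibition of 50% or more in the single-concentration screen; inactive = inhibition below 50%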;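 also: 0% = DMSO max control and 100% = H-89 dihydrochloride min control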
Cav32 inh: human Cav3.2 channel inhibition, primary screen. O95180. Cav3.2-expressing cells, Fluo-4 calcium fluorescence FDSS; stronger effect = lower value. B-score at 10 µM. 100,000 compounds, 4% hits. AID 449739;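 active = single-dose well whose peak fluorescence ratio is a statistical outlier from its plate by either plate-standardised score or position-corrected B-score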
PTK2B oligo ant: antagonists of human Pyk2 oligomerization; AID 1347419; Q293 cells, Pyk2 FERM NanoBiT luminescence; stronger effect = lower value; z-score (the deposit names both 25 µM and 10 µM); Q14289; 99,000 compounds, 0.83% hits;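 active = Z-score of -3 or lower, scaled per plate to the spread of control and sample wells; inactive = z-score above -3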;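 also: negative z-score means lost luminescence so less FERM oligomerization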
FAK blocker: blocks human focal adhesion kinase activity; Q05397; biochemical FAK kinase activity assay; inhibition, %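 (tested at 7 µM)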; 97,000 compounds, 0.84% hits; in the data active = inhibition above about 19%;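 also: 0% = DMSO and 100% = reference compound high control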
Rev-RRE block: disrupts HIV-1 Rev binding to RRE RNA; P05866; Rev peptide-RRE RNA binding, FRET; inhibition, % at 8 µM; 97,000 compounds, 0.79% hits;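 active = inhibition above the screen-wide mean plus 3 SD, cut at about 35% in these data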;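 also: 0% = median DMSO wells and 100% = median Neomycin B control wells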
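Assay system: Rev peptide and RRE RNA, both fluorescently labelled; times: 5 min preincubation and 15 min binding, 25 °C; detection: FRET, ex 480 nm, em 540 and 671 nm; read-out basis: % inhibition from 671/540 nm acceptor-to-donor ratio, scaled between controls; benchmarks: DMSO low control, neomycin B high control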
The depositor's hits bear a star.

What do the screens show for `CN1CCN(c2cc(=O)n(C3CCCCC3)c(=O)[nH]2)CC1`?
PLK1 PBD inh: 4; PLK1 inh: 65*; Cav32 inh: -0.41; FAK blocker: -1; Rev-RRE block: 8

What do the screens show for `O/N=C/c1cc(Br)ccc1OCc1ccccc1F`?
PLK1 PBD inh: 15; PLK1 inh: -3; Cav32 inh: -1.6; PTK2B oligo ant: -1.1; FAK blocker: 20*; Rev-RRE block: 15

How did COc1ccc(N(Cc2ccccc2)C(=O)CSc2nnc(Cn3nnc4ccccc43)o2)cc1 do in these assays?
PLK1 PBD inh: 15; PLK1 inh: -16; Cav32 inh: -5.8*; PTK2B oligo ant: -0.84; FAK blocker: 0; Rev-RRE block: 7

What do the screens show for `CO/N=C(/CS(=O)(=O)Cc1ccccc1Cl)c1ccc(Cl)cc1Cl`?
PLK1 PBD inh: -22; PLK1 inh: -13; Cav32 inh: -0.99; PTK2B oligo ant: -1.4; FAK blocker: 3; Rev-RRE block: 19

What do the screens show for `Cc1nc(NCc2ccc3c(c2)OCO3)c2oc3ccccc3c2n1`?
PLK1 PBD inh: -7; PLK1 inh: -9; Cav32 inh: -1.5; PTK2B oligo ant: -0.9; FAK blocker: 1; Rev-RRE block: 12

How did O=C(c1nn(Cc2ccccc2)c(=O)c2ccccc12)N1CCN(c2ccccn2)CC1 do in these assays?
PLK1 PBD inh: 0; PLK1 inh: -18; Cav32 inh: -5.6*; PTK2B oligo ant: -1.4; FAK blocker: 3; Rev-RRE block: 1

Results for Cc1ccccc1NC(=O)c1ccc(C)c(S(=O)(=O)Nc2ccccn2)c1 ?
PLK1 PBD inh: 1; PLK1 inh: -9; Cav32 inh: 0.32; PTK2B oligo ant: 0.38; FAK blocker: -3; Rev-RRE block: -1

Results for CC(NCc1ccc(N(C)C)cc1)C1CC2CCC1C2 (stereo unspecified) ?
PLK1 PBD inh: -2; PLK1 inh: -33; Cav32 inh: 1.1; PTK2B oligo ant: 0.88; FAK blocker: 3; Rev-RRE block: 2

Results for O=C(NCc1ccc2c(c1)OCO2)C12CN(Cc3ccccc3)CC1C(c1cccc([N+](=O)[O-])c1)=NO2 (stereo unspecified) ?
PLK1 PBD inh: -25; PLK1 inh: -21; Cav32 inh: -2.8; FAK blocker: 1; Rev-RRE block: 7

How did Clc1cccc(CSc2nnc(-c3ccccn3)n2Cc2ccco2)c1 do in these assays?
PLK1 PBD inh: 5; PLK1 inh: -1; Cav32 inh: -7.6*; PTK2B oligo ant: -0.84; FAK blocker: 2; Rev-RRE block: 8

Results for COc1ccc(-c2csc(NC(=O)CC(C)C)n2)cc1 ?
PLK1 PBD inh: 16; PLK1 inh: 1; Cav32 inh: -1.5; PTK2B oligo ant: -0.46; FAK blocker: -1; Rev-RRE block: 5

What do the screens show for `CCOC(=O)Cc1ccc(NS(=O)(=O)c2ccc(SC)cc2)cc1`?
PLK1 PBD inh: -22; PLK1 inh: -4; Cav32 inh: -6.2*; PTK2B oligo ant: -0.63; FAK blocker: -1; Rev-RRE block: 7

What do the screens show for `O=[N+]([O-])c1cc(Cl)cc(/C=N\Nc2ccccn2)c1O`?
PLK1 PBD inh: 7; PLK1 inh: 12; Cav32 inh: -3.7*; PTK2B oligo ant: 0.11; FAK blocker: 0; Rev-RRE block: -6

Results for Cc1nn(Cc2ccccc2Cl)c(C)c1NC(=O)c1nc2ncccn2n1 ?
PLK1 PBD inh: 16; PLK1 inh: -12; Cav32 inh: 0.093; PTK2B oligo ant: -1.4; FAK blocker: 3; Rev-RRE block: 1

Results for COc1cc(Cl)c(C)cc1NC(=O)CSc1nnc(-c2ccccn2)n1Cc1ccco1 ?
PLK1 PBD inh: 19; PLK1 inh: -11; Cav32 inh: -7.3*; PTK2B oligo ant: -2.4; FAK blocker: 2; Rev-RRE block: 8

How did CN1CCc2c(sc3c2C(=O)NC(c2cccs2)N3)C1 (stereo unspecified) do in these assays?
PLK1 PBD inh: -7; PLK1 inh: 10; Cav32 inh: 0.16; PTK2B oligo ant: 0.95; FAK blocker: 6; Rev-RRE block: 67*

What do the screens show for `CCOc1ccc(-c2n[nH]c(C)c2Oc2ccc(OC)cc2)c(O)c1`?
PLK1 PBD inh: 4; PLK1 inh: -2; Cav32 inh: 0.24; PTK2B oligo ant: -3.1*; FAK blocker: -3; Rev-RRE block: 7

How did O=C(c1cccc(F)c1)N1CCc2ccccc2C1 do in these assays?
PLK1 PBD inh: -5; PLK1 inh: -3; Cav32 inh: 0.0068; PTK2B oligo ant: 1.2; FAK blocker: -2; Rev-RRE block: -3

How did Cc1ccc(-n2c(=O)[nH]cc(C(=O)Nc3ccc4c(c3)OCCO4)c2=O)cc1C do in these assays?
PLK1 PBD inh: 9; PLK1 inh: -9; Cav32 inh: 0.81; PTK2B oligo ant: -2.3; FAK blocker: -4; Rev-RRE block: 4

Results for O=C(Nc1ccccc1-c1nnc(SCc2ccc(Cl)cc2)o1)c1ccccc1 ?
PLK1 PBD inh: -20; PLK1 inh: -13; Cav32 inh: -4.2*; PTK2B oligo ant: -0.71; FAK blocker: 1; Rev-RRE block: 7

How did CC(Oc1ccc(Cl)cc1)c1ccnn1S(=O)(=O)c1ccc(Cl)cc1 (stereo unspecified) do in these assays?
PLK1 PBD inh: 1; PLK1 inh: -9; Cav32 inh: -2.1; PTK2B oligo ant: 0.29; FAK blocker: -8; Rev-RRE block: 23

What do the screens show for `CN1CCc2nc(SCC(=O)Nc3cccc(F)c3)c(C#N)c(-c3cccs3)c2C1`?
PLK1 PBD inh: -50; PLK1 inh: -6; PTK2B oligo ant: -3.1*; FAK blocker: 6; Rev-RRE block: 56*

How did CNc1oc(-c2ccc(C)cc2)nc1P(=O)(c1ccccc1)c1ccccc1 do in these assays?
PLK1 PBD inh: -3; PLK1 inh: -9; Cav32 inh: -4.3*; PTK2B oligo ant: -0.5; FAK blocker: 3; Rev-RRE block: -4

What do the screens show for `CCN1CCc2nc(NC(=O)Cc3ccc4c(c3)OCCO4)sc2C1`?
PLK1 PBD inh: 2; PLK1 inh: 2; Cav32 inh: 0.09; PTK2B oligo ant: 2.9; FAK blocker: 8; Rev-RRE block: 11

Results for COc1ccc(Oc2cc(C(F)(F)F)cnc2C(N)=O)cc1 ?
PLK1 PBD inh: -5; PLK1 inh: 1; PTK2B oligo ant: 0.65; FAK blocker: -3; Rev-RRE block: 6

Results for CCS(=O)(=O)c1ccc(O)c(N2C(=O)C3C4C=CC(C4)C3C2=O)c1 (stereo unspecified) ?
PLK1 PBD inh: -2; PLK1 inh: -5; Cav32 inh: 0.14; PTK2B oligo ant: 0.12; FAK blocker: 0; Rev-RRE block: 5

How did O=C(COC(=O)c1cc(=O)[nH]c2ccccc12)NC(=O)NC1CCCCC1 do in these assays?
PLK1 PBD inh: -5; PLK1 inh: -7; Cav32 inh: 0.73; PTK2B oligo ant: -3.7*; FAK blocker: 3; Rev-RRE block: 12

Results for Cc1nn(C)c(C)c1CN(C)C(=O)CCCC(=O)O ?
PLK1 PBD inh: 2; PLK1 inh: -18; Cav32 inh: 0.59; PTK2B oligo ant: 1.5; FAK blocker: 1; Rev-RRE block: 3

How did CC1=C(C#N)CCC(=O)N1Cc1ccc(C)cc1 do in these assays?
PLK1 PBD inh: -46; PLK1 inh: 0; Cav32 inh: 0.011; PTK2B oligo ant: 1.1; FAK blocker: 2; Rev-RRE block: 1
